The source of these data is PMC4482135 (Organometallics, 2015).

The subject of data set [1] is 9-ethylguanine (9-EtG). Kind of data set: Binding to nucleobase 9-ethylguanine by 1H NMR. In a few lines: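 Test complex (ca. 500 μM) and 9-EtG (ca. 500 μM), about 1:1, in 26.7% MeOD-d4/73.3% D2O with 4 mM NaCl, so the complex is mainly the Ir–Cl form. Held at 310 K, pH* 7.4. 1H NMR (600 MHz) recorded 15 min and 24 h after nucleobase addition. Adduct percentage taken from 1H NMR peak integrations.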

Data set [2] can be described thus: Relative hydrophobicity by RP-HPLC. It is filed as physicochemical. The following applies: C18, H2O/MeCN with 50 mM NaCl; longer tR = more hydrophobic. In a few lines:
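RP-HPLC on C18 column (150 × 4.6 mm, 5 μm). A = H2O with 50 mM NaCl; B = H2O/MeCN 1:1 with 50 mM NaCl. Gradient starts at 20% B, reaches 100% B at 15 min, holds to 40 min, returns to 20% B by 42 min; run 57 min. Flow 1 mL min–1, detection 254 nm. Samples ca. 100 μM in 10% MeOH/90% H2O with 50 mM NaCl. tR from duplicates of triplicate runs.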

In data set [3] the test system is 9-methyladenine (9-MeA). Kind of data set: Binding to nucleobase 9-methyladenine by 1H NMR. The following applies: co-incubation with equimolar 9-EtG and 9-MeA, 310 K, pH* 7.4. In a few lines: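 Competition run: test complex (ca. 500 μM) with equimolar 9-EtG and 9-MeA in 26.7% MeOD-d4/73.3% D2O at 310 K, pH* 7.4. 1H NMR (600 MHz) recorded 15 min and 24 h after nucleobase addition. Percentage bound to each nucleobase calculated from 1H NMR peak integrations.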

Data set [4] concerns A2780 human ovarian cancer cells. Put plainly: Cellular-iridium distribution in A2780 cells. The data set is classed as cell-based. The following applies: IC50 concentrations.
The nature of data set [5]: Catalytic oxidation of NADH to NAD+ by UV-visible spectroscopy. The settings on record: complex 2.5 μM, NADH 69, 103, 146 μM, 310 K, pH 7.5. In a few lines:
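Test complex fixed at 2.5 μM with NADH at 69, 103 or 146 μM, in 5 mM Na2HPO4/NaH2PO4 buffer pH 7.5 (0.5% MeOH/99.5% H2O), 310 K, 24 h. NADH loss followed by UV–vis at 339 nm (εNADH = 6220 cm–1 M–1). Rate constant k taken from first-order kinetic plots in [NADH].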

The subject of data set [6] is A2780 ovarian carcinoma cells. Put plainly: Cellular-iridium accumulation in A2780 cells by ICP-MS. The data set is classed as cell-based, human. The settings on record: for cellular-Ir accumulation: 24 h exposure at equipotent (IC50) concentrations, no recovery, ICP-MS. In a few lines:
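A2780 cells, 1.5 × 10^6 per well, preincubated 24 h drug-free at 310 K in humidified 5% CO2. Then 24 h exposure to test complex. Cells trypsinised, counted and pelleted; pellets digested overnight in 73% HNO3 at 353 K, then diluted to 5% HNO3. 193Ir measured by ICP-MS (no-gas mode, duplicate readings, 0–100 ppb calibration). Triplicates in two independent experiments.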

Data set [7] has as its system A2780 human ovarian carcinoma cells. The following applies: read-out: IC50 values, A2780; previously reported complexes; ref [4b]; cited from earlier work.
For data set [8] the test system is unchanged. Kind of data set: In vitro growth inhibition. The following applies: read-out: IC50 values, A2780; 24 h drug exposure, 72 h recovery, SRB assay. It is filed as cell-based. Summed up:
(§1)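 Cells seeded at 5000 per well and preincubated 48 h drug-free at 310 K. Media: RPMI-1640 (A2780), DMEM (A549, MCF7) or McCoy's 5A (HCT116), each with 10% FCS. Test compound stocks made in 5% DMSO with saline/medium 1:1, then serially diluted in medium. Exposure 24 h, PBS wash, then 72 h recovery. SRB absorbance read at 470 nm against untreated control. IC50 (50% growth inhibition) from duplicates of triplicates in two independent experiments.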

The subject of data set [9] is MCF7 human breast carcinoma cells. Kind of data set: In vitro growth inhibition. It is filed as cell-based. The settings on record: read-out: IC50 values, MCF-7; 24 h drug exposure, 72 h recovery, SRB assay. Summed up:
as §1

The test system of data set [10] is A549 human lung carcinoma cells. Kind of data set: In vitro growth inhibition. The data set is classed as cell-based. The settings on record: read-out: IC50 values, A549; 24 h drug exposure, 72 h recovery, SRB assay. In a few lines:
as §1

Data set [11] concerns HCT116 human colon carcinoma cells. Kind of data set: In vitro growth inhibition. It is filed as cell-based. The settings on record: read-out: IC50 values, HCT-116; 24 h drug exposure, 72 h recovery, SRB assay. Summed up: as §1

Values joined by “and” are separate entries in the source; they are usually repeats but may differ in a detail not shown here. Equal values may be shown once. Read-outs that look alike come from different tables or passages of the source.

Consider `Cc1c(C)c(C)[c-](C)c1C.Fc1ccc(-c2[c-]cccc2)nc1.[Cl-].[Ir+3]` [Complex 4, [(η^5-Cp*)Ir(2-phenyl-5-fluoropyridine)Cl]], for which, in data set [1] (4 mM NaCl (Ir-Cl species), after 15 min), the “binding to 9-EtG in the presence of 4 mM NaCl” value is given as 100%. Further, the “binding to 9-EtG in the presence of 4 mM NaCl” value in [1] (4 mM NaCl (Ir–Cl species), after 24 h, 310 K) is 100%. Moreover, in [2], the “tR by RP-HPLC (relative hydrophobicity)” value is 18.60 ± 0.02 min. The “binding to 9-MeA in the presence of 9-EtG (competitive binding)” value in data set [3] was 5–10%. In [4], the “iridium in cell membrane and particulate fractions” value is 17.9%; the “iridium in cytoskeletal fraction” value is on record as 6.1%; the “iridium in cytosol fraction” value worked out at 69.2%; the “iridium in nuclear fraction” value is on record as 6.7%. For the same compound, the “average rate constant k, first-order with respect to [NADH]” value in data set [5] was 4.03 × 10^–4 min^–1. This compound gave a cellular-Ir accumulation in data set [6] of 11.1 ± 0.1 ng Ir × 10^6 A2780 cells.
As for `Cc1c(-c2ccccc2)c(C)[c-](C)c1C.[Cl-].[Ir+3].[c-]1ccccc1-c1ccccn1` (stereo not shown) [Complex 17, [(η^5-Cp^xPh)Ir(2-phenylpyridine)Cl]], the IC50 in data set [7] was 2.14 ± 0.5 µM.
`Cc1c(C)c(C)[c-](C)c1C.Oc1ccc(-c2[c-]cccc2)nc1.[Cl-].[Ir+3]` [Complex 12, [(η^5-Cp*)Ir(2-phenyl-5-hydroxypyridine)Cl]]: the “tR by RP-HPLC (relative hydrophobicity)” value in data set [2] is 17.8 min and 17.8 ± 0.2 min. Moreover, the IC50 in data set [8] was 13.3 ± 0.88 µM. In addition, the cellular-Ir accumulation in data set [6] was 10.2 ng Ir × 10^6 A2780 cells and 10.2 ± 0.2 ng Ir × 10^6 A2780 cells. In addition, the “fold cellular-iridium accumulation relative to isomer 11” value in data set [6] (A2780 cells, IC50 concentrations) worked out at 6 times.
Take `Cc1c(C)c(C)[c-](C)c1C.Oc1c[c-]c(-c2ccccn2)cc1.[Cl-].[Ir+3]` [Complex 11, [(η^5-Cp*)Ir(2-(4′-hydroxyphenyl)pyridine)Cl]]: the IC50 in data set [9] turned out to be 28.6 ± 0.9 µM; in data set [10], 56.67 ± 0.04 µM; in [8] it was 47.3 ± 0.1 µM; in data set [11], 29.3 ± 0.8 µM. The “tR by RP-HPLC (relative hydrophobicity)” value in data set [2] is 15.11 min and 15.1 min and 15.11 ± 0.03 min. Also, the cellular-Ir accumulation in data set [6] was 1.58 ng Ir × 10^6 A2780 cells and 1.6 ng Ir × 10^6 A2780 cells and 1.6 ± 0.1 ng Ir × 10^6 A2780 cells.
Consider `Cc1c(C)c(C)[c-](C)c1C.Fc1ccc[c-]c1-c1ccccn1.[Cl-].[Ir+3]` [Complex 1, [(η^5-Cp*)Ir(2-(2′-fluorophenyl)pyridine)Cl]], for which the results for the half-maximal inhibitory concentration (IC50) in data set [9], in data set [10] and in data set [11] were 9.6 ± 0.4 µM, 10.36 ± 0.07 µM and 3.7 ± 0.3 µM, respectively.
Take `N.N.[Cl][Pt][Cl]` [cisplatin, reference compound]: the IC50 in data set [9] was found to be 7 ± 0.1 µM; in data set [10] it was 3.5 ± 0.2 µM; in [8] it was 1.2 ± 0.2 µM; in data set [11], 5.2 ± 0.3 µM.
